Measurements published in ChEMBL document CHEMBL2062417, “Biotinylated quercetin as an intrinsic photoaffinity proteomics probe for the identification of quercetin target proteins” (Bioorg Med Chem, 2011).
The source made the active and inactive calls. The calls are words filed in the database; no cut-off is given here.

Tests used:
Jurkat [1] = test: Inhibition of heat shock-induced HSP70 expression in human Jurkat cells at 145 uM treated 2 hrs before beat shock challenge measured after 8 hrs by Western blotting; assay type: functional, cell-based
Outline: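 Jurkat cells (low basal HSP70) got 145 μM compound or DMSO vehicle for 2 h, then a 30 min 43 °C heat shock and 8 h recovery at 37 °C. HSP70 and actin were read by Western blot. Controls were unheated cells and heated cells with no additive.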

[2] = biological target: ATP synthase F(1) complex subunit beta, mitochondrial (Homo sapiens) (UniProt P06576); test: Binding affinity to ATP5B in human Jurkat cells at 150 uM followed by UV irradiation for 30 mins with Wood's glass filtered medium pressure mercury arc light prior to cell lysis measured after denaturing wash by SDS-PAGE based pull down assay
ATP synthase F(1) complex subunit beta, mitochondrial (Homo sapiens), sequence (P06576 whole entry, one chain of several): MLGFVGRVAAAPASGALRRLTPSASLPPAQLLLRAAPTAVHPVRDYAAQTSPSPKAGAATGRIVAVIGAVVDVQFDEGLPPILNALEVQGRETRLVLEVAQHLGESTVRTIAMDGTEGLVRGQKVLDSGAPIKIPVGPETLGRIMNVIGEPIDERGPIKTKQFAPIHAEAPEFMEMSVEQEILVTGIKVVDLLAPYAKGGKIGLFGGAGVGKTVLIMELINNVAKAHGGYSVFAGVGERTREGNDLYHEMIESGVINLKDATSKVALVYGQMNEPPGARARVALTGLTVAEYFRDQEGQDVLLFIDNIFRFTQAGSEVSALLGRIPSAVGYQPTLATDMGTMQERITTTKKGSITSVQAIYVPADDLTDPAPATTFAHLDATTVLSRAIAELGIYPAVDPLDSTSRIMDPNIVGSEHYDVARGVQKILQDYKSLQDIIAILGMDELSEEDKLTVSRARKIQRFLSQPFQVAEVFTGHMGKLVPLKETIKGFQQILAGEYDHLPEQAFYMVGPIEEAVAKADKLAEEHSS
Outline: (§1)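 Jurkat cells were grown in RPMI with 10% FBS (about 15×10^6 cells) and treated 2 h with 150 μM BioQ in 3% aqueous DMSO. They were heat-shocked at 43 °C for 30 min, recovered 1 h at 37 °C, and UV-irradiated (320–400 nm, peak 365 nm, 30 min, 4 °C) before or after sonication lysis. Streptavidin-agarose capture ran 1 h. Beads were washed ≥3× with lysis buffer or 2% SDS Tris pH 7.4, boiled, run on 12% SDS-PAGE and silver-stained.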

Jurkat [3] = test: Binding affinity to quercetin binding protein in human Jurkat cells at 150 uM followed by UV irradiation for 30 mins with Wood's glass filtered medium pressure mercury arc light before cell lysis measured after denaturing wash by Western blotting based pull down assay in presence of heat shock
Outline: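 Streptavidin pull-downs from heat-shocked, BioQ-treated (150 μM), UV-irradiated Jurkat cells received a 2% SDS wash. Proteins were transferred from SDS gels to nitrocellulose and blocked overnight in 3% BSA at 4 °C. Blots were probed 1 h with HRP-conjugated anti-biotin antibody and developed with 4-chloro-1-naphthol/0.01% H2O2, with no-UV and no-probe controls.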

[4] = biological target: T1, Ubiquitin-like modifier-activating enzyme 1 (Homo sapiens) (UniProt P22314); test: Binding affinity to UBA1 in human Jurkat cells at 150 uM followed by UV irradiation for 30 mins with Wood's glass filtered medium pressure mercury arc light prior to cell lysis measured after denaturing wash by SDS-PAGE based pull down assay; outline: as §1
T1 sequence (whole entry): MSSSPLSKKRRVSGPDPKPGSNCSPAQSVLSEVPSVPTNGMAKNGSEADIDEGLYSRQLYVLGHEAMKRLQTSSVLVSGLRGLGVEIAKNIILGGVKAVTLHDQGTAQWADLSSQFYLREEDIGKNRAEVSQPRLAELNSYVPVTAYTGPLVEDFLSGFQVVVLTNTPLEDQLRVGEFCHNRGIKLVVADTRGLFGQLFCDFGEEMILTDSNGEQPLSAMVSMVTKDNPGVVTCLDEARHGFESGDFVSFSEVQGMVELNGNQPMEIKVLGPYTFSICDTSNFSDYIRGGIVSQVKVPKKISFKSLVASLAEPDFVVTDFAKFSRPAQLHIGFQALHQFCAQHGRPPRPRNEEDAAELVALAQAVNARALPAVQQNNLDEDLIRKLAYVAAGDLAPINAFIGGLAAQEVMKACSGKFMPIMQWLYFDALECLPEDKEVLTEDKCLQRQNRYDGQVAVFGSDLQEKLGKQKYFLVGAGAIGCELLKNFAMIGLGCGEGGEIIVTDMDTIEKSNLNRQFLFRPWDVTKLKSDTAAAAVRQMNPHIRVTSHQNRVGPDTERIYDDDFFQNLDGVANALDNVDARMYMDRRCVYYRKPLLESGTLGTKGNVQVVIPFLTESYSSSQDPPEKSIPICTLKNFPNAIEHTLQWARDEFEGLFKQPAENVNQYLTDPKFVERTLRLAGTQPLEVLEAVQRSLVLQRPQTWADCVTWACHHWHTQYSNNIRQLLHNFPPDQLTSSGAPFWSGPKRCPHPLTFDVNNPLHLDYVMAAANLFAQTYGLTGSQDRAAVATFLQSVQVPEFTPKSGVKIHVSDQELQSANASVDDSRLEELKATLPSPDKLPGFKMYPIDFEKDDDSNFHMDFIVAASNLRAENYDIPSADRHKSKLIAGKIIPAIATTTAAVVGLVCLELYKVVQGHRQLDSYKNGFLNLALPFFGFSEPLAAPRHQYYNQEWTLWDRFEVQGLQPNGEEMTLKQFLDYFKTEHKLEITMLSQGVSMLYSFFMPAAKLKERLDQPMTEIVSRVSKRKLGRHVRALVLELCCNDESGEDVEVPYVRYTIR

Jurkat [5] = test: Binding affinity to quercetin binding protein in human Jurkat cells at 150 uM followed by UV irradiation for 30 mins with Wood's glass filtered medium pressure mercury arc light after cell lysis by SDS-PAGE based pull down assay; outline: as §1
[6] = biological target: ATP synthase F(1) complex subunit alpha, mitochondrial (Homo sapiens) (UniProt P25705); test: Binding affinity to ATP5A1 in human Jurkat cells at 150 uM followed by UV irradiation for 30 mins with Wood's glass filtered medium pressure mercury arc light prior to cell lysis measured after denaturing wash by LC-MS/MS based pull down assay
ATP synthase F(1) complex subunit alpha, mitochondrial (Homo sapiens), sequence (P25705 whole entry, one chain of several): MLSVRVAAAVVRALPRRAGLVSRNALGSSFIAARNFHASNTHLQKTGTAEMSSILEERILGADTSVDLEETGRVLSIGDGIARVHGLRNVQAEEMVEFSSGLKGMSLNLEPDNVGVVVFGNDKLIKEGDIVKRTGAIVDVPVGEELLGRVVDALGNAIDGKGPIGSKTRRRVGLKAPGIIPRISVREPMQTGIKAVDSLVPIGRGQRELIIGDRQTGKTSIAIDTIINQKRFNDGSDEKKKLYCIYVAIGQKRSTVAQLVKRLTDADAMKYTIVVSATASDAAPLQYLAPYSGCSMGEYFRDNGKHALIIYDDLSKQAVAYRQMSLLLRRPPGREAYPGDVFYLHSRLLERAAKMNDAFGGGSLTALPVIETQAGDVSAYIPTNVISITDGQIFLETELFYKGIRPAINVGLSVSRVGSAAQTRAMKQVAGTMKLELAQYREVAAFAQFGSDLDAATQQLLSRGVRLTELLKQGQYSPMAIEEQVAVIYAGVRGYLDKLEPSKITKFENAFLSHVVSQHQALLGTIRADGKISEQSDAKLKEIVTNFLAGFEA
Outline: (§2)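 Silver-stained bands from cells irradiated before lysis were excised, destained, reduced with 10 mM DTT, alkylated with 50 mM iodoacetamide and digested with trypsin overnight. Peptides were extracted in 1% TFA/50% acetonitrile. Nano-C18 LC used a 2–50% acetonitrile gradient with 0.1% formic acid over 50 min at 260 nL/min, followed by MS/MS identification.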

Jurkat [7] = test: Binding affinity to quercetin binding protein in human Jurkat cells at 150 uM followed by UV irradiation for 30 mins with Wood's glass filtered medium pressure mercury arc light before cell lysis measured after denaturing wash by SDS-PAGE based pull down assay; outline: as §1
[8] = biological target: Heat shock-related 70 kDa protein 2 (Homo sapiens) (UniProt P54652); test: Binding affinity to HSPA2 in human Jurkat cells at 150 uM followed by UV irradiation for 30 mins with Wood's glass filtered medium pressure mercury arc light after cell lysis measured after denaturing wash by SDS-PAGE based pull down assay; outline: as §1
Heat shock-related 70 kDa protein 2 (Homo sapiens), sequence (P54652 whole entry): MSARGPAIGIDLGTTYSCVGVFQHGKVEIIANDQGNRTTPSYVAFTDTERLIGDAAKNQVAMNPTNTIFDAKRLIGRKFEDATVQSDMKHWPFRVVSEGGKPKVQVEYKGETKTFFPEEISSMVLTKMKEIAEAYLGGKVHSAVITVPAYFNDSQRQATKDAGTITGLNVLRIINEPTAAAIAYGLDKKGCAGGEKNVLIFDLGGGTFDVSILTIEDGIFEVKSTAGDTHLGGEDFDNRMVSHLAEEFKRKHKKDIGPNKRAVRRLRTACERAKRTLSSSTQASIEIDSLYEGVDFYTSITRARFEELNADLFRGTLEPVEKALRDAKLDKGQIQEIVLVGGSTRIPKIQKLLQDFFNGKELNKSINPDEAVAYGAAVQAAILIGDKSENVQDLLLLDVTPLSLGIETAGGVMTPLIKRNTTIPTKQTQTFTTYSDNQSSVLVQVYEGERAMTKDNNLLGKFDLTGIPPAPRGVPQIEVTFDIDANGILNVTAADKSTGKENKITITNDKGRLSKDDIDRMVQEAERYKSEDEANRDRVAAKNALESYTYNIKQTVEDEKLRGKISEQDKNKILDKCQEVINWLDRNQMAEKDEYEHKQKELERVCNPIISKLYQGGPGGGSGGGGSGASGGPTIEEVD

[9] = biological target: T1, Ubiquitin-like modifier-activating enzyme 1 (Homo sapiens); test: Binding affinity to UBA1 in human Jurkat cells at 150 uM followed by UV irradiation for 30 mins with Wood's glass filtered medium pressure mercury arc light prior to cell lysis measured after denaturing wash by LC-MS/MS based pull down assay; outline: as §2
[10] = biological target: Eukaryotic translation initiation factor 3 subunit F (Homo sapiens) (UniProt O00303); test: Binding affinity to EIF3F in human Jurkat cells at 150 uM followed by UV irradiation for 30 mins with Wood's glass filtered medium pressure mercury arc light after cell lysis measured after denaturing wash by SDS-PAGE based pull down assay; outline: as §1
Eukaryotic translation initiation factor 3 subunit F (Homo sapiens), sequence (O00303 whole entry): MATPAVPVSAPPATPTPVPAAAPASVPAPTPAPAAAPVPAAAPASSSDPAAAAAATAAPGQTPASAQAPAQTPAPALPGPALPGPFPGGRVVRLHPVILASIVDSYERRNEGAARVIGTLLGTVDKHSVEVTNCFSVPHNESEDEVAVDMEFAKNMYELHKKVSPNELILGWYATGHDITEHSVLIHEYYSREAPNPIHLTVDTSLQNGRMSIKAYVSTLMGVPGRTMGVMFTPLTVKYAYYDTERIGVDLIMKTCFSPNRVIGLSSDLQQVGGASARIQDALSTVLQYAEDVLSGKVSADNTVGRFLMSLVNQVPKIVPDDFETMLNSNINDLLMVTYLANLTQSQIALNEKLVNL

Homo sapiens = species: Homo sapiens; test: Binding affinity to CK2 at 150 uM followed by UV irradiation for 30 mins with Wood's glass filtered medium pressure mercury arc light by silver staining based pull down assay
Outline: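 CK2 (17.5–70 nM) was mixed with 150 μM BioQ in 400 μL 10 mM PBS pH 7.2 with protease inhibitors, with or without 10 mM MgCl2 and 2 μM ATP. Samples were irradiated 30 min on ice (320–400 nm, peak 365 nm) or left unirradiated. Capture was on streptavidin agarose for 1 h, with washes in lysis buffer or 2% SDS Tris buffer, then boiling, SDS-PAGE and silver staining.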

Activity [2]: Active | Activity [4]: Active | Activity [6]: Active | Activity [8]: Active | Activity [9]: Active | Activity [10]: Active | Activity (Homo sapiens): inactive
Structure (SMILES): O=C(CCCC[C@@H]1SC[C@@H]2NC(=O)N[C@@H]21)NCCOCCOCCNC(=O)COc1cc(O)c2c(=O)c(O)c(-c3ccc(O)c(O)c3)oc2c1
inhibition (Jurkat [1]): Active | Activity (Jurkat [3]): Active | Activity (Jurkat [5]): Active | Activity (Jurkat [7]): Active
